In ChEMBL document CHEMBL4229461 (Bioorg Med Chem, 2018) one finds DC50, Activity and MNTC data, which are given here for eleven compounds.

SMILES strings stand for the structures. Activity calls are given as the source filed them. The rule behind the calls is not given here.

Series [1] deals with T1, Amyloid-beta precursor protein (Homo sapiens, UniProt P05067). Nature of the series: Disruption of recombinant human amyloid beta (1 to 40) fibrils after 24 hrs by ThT fluorescence assay.
For series [2], the target named is T1, Amyloid-beta precursor protein. Nature of the series: Disruption of recombinant human amyloid beta (1 to 40) fibrils at 10 uM after 24 hrs by ThT fluorescence assay relative to control. The procedure, abridged:
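Aβ1-40 fibrils (10 μM in 150 mM MOPS, pH 6.9) incubated 24 h at 37 °C with compound at 10 μM. ThT added to 20 μM, 1 h at 37 °C in the dark, excitation 440 nm, emission 485 nm. Intensity normalized to fibrils alone. Triplicate, mean ± SD. Intrinsic compound fluorescence measured without peptide.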

For series [3] the target is unchanged. Nature of the series: Disruption of recombinant human amyloid beta (1 to 40) fibrils at 10 uM after 24 hrs by atomic force microscopic method. The procedure, abridged:
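10 μM Aβ1-40 fibrils plus 10 μM compound, incubated 24 h at 37 °C. Spread on fresh mica, adsorbed 5 min, water-washed, dried under nitrogen, imaged by AFM. No smoothing or noise reduction applied.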

Series [4] has as its system HT-22. Nature of the series: Cytoprotection against glutamate-induced excitotoxicity in mouse HT22 cells assessed as increase in cell viability at 1 uM after 24 hrs by optical microscopic assay. In kind it is functional, cell-based. In a few lines:
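Cells co-treated 24 h with 2 mM glutamate plus compound at 1 μM. Viable cells judged from optical microscope images.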

The target of series [5] is T1, Amyloid-beta precursor protein. Nature of the series: Disruption of recombinant human amyloid beta (1 to 40) fibrils after 2 hrs by ThT fluorescence assay.
In series [6] the test system is HT-22. Nature of the series: Cytoprotection against glutamate-induced excitotoxicity in mouse HT22 cells assessed as increase in cell proliferation at 1 uM after 24 hrs by MTT assay. The series is classed as functional, cell-based. In a few lines:
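HT-22 cells (5 × 10^3 per well) co-treated 24 h at 37 °C with 2 mM glutamate plus compound at 1 μM, final DMSO 0.025%. MTT added to 0.5 mg/mL final for 2 h, formazan dissolved in acidified isopropanol/NP40, A570 read. Proliferation relative to untreated control (100%). Mean of at least three independent experiments ± SD.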
In general terms: Tetrazolium dyes change colour on reduction, which living cells bring about.

The nature of series [7]: Cytotoxicity against mouse HT22 cells assessed as reduction in cell viability after 24 hrs by MTT assay. The series is classed as cell-based, HT-22. The procedure, abridged:
(§1)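 HT-22 cells (5 × 10^3 per well) plated, then treated the next day for 24 h with compound in complete medium (1–25 μM range; 10 mM DMSO stock, final DMSO 0.025%; DMSO as negative control). MTT at 0.5 mg/mL final, 2 h, 37 °C; formazan solubilized, A570 read. Mean of at least three independent experiments ± SD.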

The subject of series [8] is HT-22. Nature of the series: Cytoprotection against glutamate-induced oxidative stress in mouse HT22 cells assessed as decrease in iNOS mRNA level at 1 uM after 24 hrs by RT-PCR method. In kind it is functional, cell-based. The procedure, abridged:
(§2)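 HT-22 mouse hippocampal cells grown in high-glucose DMEM with 10% heat-inactivated FBS at 37 °C, 5% CO2. Compound (1 μM; DMSO stock, final DMSO 0.025%) added together with 2 mM glutamate for 24 h. Transcripts measured by qRT-PCR. iNOS or Bax/Bcl-2 ratio reported as fold change vs untreated control (set at 1) by the ΔΔCt method.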

Series [9] has as its system HT-22. Nature of the series: Cytoprotection against glutamate-induced excitotoxicity in mouse HT22 cells assessed as decrease in glutamate-induced cell cycle arrest at sub-G1 phase at 1 uM after 24 hrs by propidium iodide staining based flow cytometry. The series is classed as functional. In a few lines:
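HT-22 cells (1.5 × 10^5 per well) co-treated 24 h with 2 mM glutamate plus compound at 1 μM, final DMSO 0.025%. Pelleted, PBS-washed, stained 30 min in PI solution (50 μg/mL PI, Triton, Na citrate). DNA content read by flow cytometry and the SubG1 fraction scored. Mean of three independent experiments ± SD.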

Series [10] has as its system HT-22. Nature of the series: Cytoprotection against glutamate-induced apoptosis in mouse HT22 cells assessed as decrease in Bax/Bcl2 ratio at 1 uM after 24 hrs by RT-PCR method. The series is classed as functional, cell-based. The procedure, abridged:
as §2

Series [11] concerns HT-22. Nature of the series: Cytotoxicity against mouse HT22 cells assessed as reduction in cell viability at 5 uM after 24 hrs by MTT assay. The following applies: ht-22, 24 h. The series is classed as cell-based. In a few lines:
as §1

For series [12], the system named is HT-22. Nature of the series: Cytotoxicity against mouse HT22 cells assessed as reduction in cell viability at 10 uM after 24 hrs by MTT assay. The series is classed as cell-based. The following applies: ht-22, 24 h. In a few lines: as §1

T1 sequence (P05067 whole entry): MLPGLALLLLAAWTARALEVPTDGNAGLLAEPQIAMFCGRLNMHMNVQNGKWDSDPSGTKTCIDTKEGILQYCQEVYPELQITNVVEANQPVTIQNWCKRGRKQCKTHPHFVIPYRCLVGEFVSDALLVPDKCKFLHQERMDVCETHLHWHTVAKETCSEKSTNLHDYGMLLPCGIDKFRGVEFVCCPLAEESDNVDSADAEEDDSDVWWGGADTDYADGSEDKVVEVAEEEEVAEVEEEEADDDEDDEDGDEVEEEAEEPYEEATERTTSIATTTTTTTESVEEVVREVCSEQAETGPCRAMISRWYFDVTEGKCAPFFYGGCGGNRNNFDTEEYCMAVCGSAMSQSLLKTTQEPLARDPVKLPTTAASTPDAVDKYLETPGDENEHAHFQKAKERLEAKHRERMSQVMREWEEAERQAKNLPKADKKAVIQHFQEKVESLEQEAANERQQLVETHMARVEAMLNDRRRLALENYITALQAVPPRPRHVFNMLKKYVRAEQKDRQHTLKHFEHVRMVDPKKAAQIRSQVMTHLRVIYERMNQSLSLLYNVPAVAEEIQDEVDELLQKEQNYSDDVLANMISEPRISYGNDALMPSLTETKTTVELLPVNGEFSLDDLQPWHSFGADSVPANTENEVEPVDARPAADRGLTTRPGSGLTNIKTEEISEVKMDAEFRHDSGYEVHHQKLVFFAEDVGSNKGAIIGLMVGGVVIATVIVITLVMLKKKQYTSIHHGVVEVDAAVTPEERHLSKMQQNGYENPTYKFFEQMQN

With `O=C(/C=C/c1ccccc1)/C(CCCN1C(=O)c2ccccc2C1=O)=C(O)/C=C/c1ccccc1`, the DC50 result in series [1] was “Not Active”. For the same compound, the result in series [2] was Active.

In the case of `COc1cc(/C=C/c2cc(C)[nH]n2)ccc1O`, in [1] (read-out: DC50), the DC50 was determined as 38800 nM. For the same compound, the outcome in [2] was Active.

`COc1cc(/C=C/C(=O)/C=C(/C)O)ccc1O`: in [1], the DC50 entry is given as “Not Active”. Besides, the result in series [2] was Active.

For `O=C(/C=C(O)/C=C/c1ccccc1)/C=C/c1ccccc1`, the DC50 entry in series [1] is recorded as “Not Active”. The outcome in [3] was inactive. Further, the outcome in series [2] was Active.

Regarding `COc1cc(/C=C/c2cc(/C=C/c3ccc(OC(C)=O)c(OC)c3)[nH]n2)ccc1OC(C)=O`, the result with HT-22 [4], in the series with HT-22 [6], in the series on HT-22 [8], in the series on HT-22 [9] and in the series on HT-22 [10] was Active. For the same compound, the figures for the DC50 in [1] (read-out: DC50) and in [5] were 310 nM and 650 nM, respectively. For the same compound, the MNTC at 24 h in series [7] came to 1000 nM. Moreover, the Activity entry in the series on HT-22 [11] was “Toxic”; in series [2], over 75%.

Consider `C(=C\c1cc(/C=C/c2ccccc2)[nH]n1)/c1ccccc1`, for which the DC50 entry in series [1] is “Not Active”. The result in [2] was Active.

On to `COc1cc(/C=C/c2cc(/C=C/c3ccc(O)c(OC)c3)[nH]n2)ccc1O` [CURCUMIN PYRAZOLE], for which the figures for the Activity entry in series [1], in [5] and in series [2] were “Dose-dependent effect”, “Dose-dependent effect” and over 75%, respectively. Also, the DC50 in [1] (read-out: DC50) amounted to 1470 nM.

Regarding `COc1cc(/C=C/C(=O)/C(CCCN2C(=O)c3ccccc3C2=O)=C(O)/C=C/c2ccc(O)c(OC)c2)ccc1O`, in series [1] (read-out: DC50), the DC50 worked out at 1160 nM. The Activity in [2] is over 75%.

Take `COc1cccc(/C=C/C(=O)/C=C(O)/C=C/c2cccc(OC)c2)c1`: the DC50 entry in series [1] is recorded as “Not Active”.

Consider `COc1cc(/C=C/C(=O)CC(=O)/C=C/c2ccc(O)c(OC)c2)ccc1O` [CURCUMIN], for which the result (with HT-22 [4]; in series [3]; with HT-22 [6]; in the series on HT-22 [8]; with HT-22 [9]; in the series with HT-22 [10]) was Active. Further, the Activity result in series [1] is “Dose-dependent effect”; in series [5] it was “Dose-dependent effect”; with HT-22 [12] it was “Toxic”; in series [2] it was over 75%. Also, the MNTC at 24 h in series [7] worked out at 1000 nM.

For the compound `COc1cc(/C=C/C(=O)/C=C(O)/C=C/c2ccc(OC(C)=O)c(OC)c2)ccc1OC(C)=O`, the outcome with HT-22 [4], in the series with HT-22 [6], in the series on HT-22 [8], in the series on HT-22 [9] and in the series with HT-22 [10] was Active. The figures for the DC50 in series [1] (read-out: DC50) and in series [5] were 1950 nM and 1000 nM, respectively. The MNTC at 24 h in [7] was determined as 1000 nM. In addition, the Activity entry in the series with HT-22 [11] was “Toxic”.
